Test results taken from ChEMBL document CHEMBL3616374, “Structure-Activity Relationship Studies of Orally Active Antimalarial 2,4-Diamino-thienopyrimidines” (J Med Chem, 2015).
In brackets after ≈: the same amount, converted by molar mass.

Experiments:
Plasmodium falciparum [1] = assay: Antiplasmodial activity against multidrug-sensitive Plasmodium falciparum NF54 by [3H]-hypoxanthine incorporation assay; type: functional, organism-based
Summary of the method: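 IC50 against P. falciparum NF54 was run with chloroquine and artesunate as reference drugs in every experiment. Values are the mean of at least 2 independent experiments.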

Plasmodium falciparum [2] = assay: Antiplasmodial activity against multidrug-resistant Plasmodium falciparum K1 by [3H]-hypoxanthine incorporation assay; type: functional, organism-based
Summary of the method: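 In vitro IC50 against the multidrug-resistant K1 strain of P. falciparum. Chloroquine and artesunate were run as reference drugs in every experiment. Values are means of ≥2 independent experiments.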

[3] = Solubility of the compound in phosphate buffer at pH 6.5; type: physicochemical
Summary of the method: (§1)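 Solubility was measured by a scaled-down shake flask method.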

[4] = Solubility of the compound in 0.01 M HCl at pH 2; type: physicochemical; summary of the method: as §1
[5] = Metabolic stability of the compound in human liver microsomes at 0.1 uM after 30 mins by LC-MS/MS analysis; type: ADME; details: read-out: Stability
Summary of the method: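 A one-point microsomal stability assay was used, expressed as the percentage of parent compound remaining after 30 min incubation.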

[6] = Intrinsic clearance in human liver microsomes assessed per mg of protein at 0.1 uM by LC-MS/MS analysis; type: ADME; details: read-out: CLH
[7] = Degradation half-life in human liver microsomes at 0.1 uM by LC-MS/MS analysis; type: ADME
[8] = Partition coefficient, log D of the compound at pH 7.4 by HPLC chromatographic method; type: physicochemical; details: octanol/water
Summary of the method: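 logD was estimated by HPLC-DAD-MS.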

[9] = target: Voltage-gated inwardly rectifying potassium channel KCNH2 (Homo sapiens, UniProt Q12809); assay: Inhibition of human ERG expressed in CHO cells by patch clamp electrophysiology assay; type: cell-based
Plasmodium berghei [10] = assay: Antimalarial activity against GFP-transfected Plasmodium berghei ANKA infected in NMRI mouse assessed as mean survival time at 50 mg/kg, po qd for 4 days by flow cytometry analysis; type: functional
Summary of the method: (§2)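 P. berghei-infected mice dosed orally at 50 mg/kg once daily for 4 days. Compound was dissolved or suspended in a standard non-solubilizing HPMC suspension vehicle. Mice were watched for acute toxicity after dosing. Parasitemia reduction was calculated against untreated infected controls, and survival was recorded as mean survival time in days.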

Mus musculus = assay: Acute toxicity in GFP-transfected Plasmodium berghei ANKA infected NMRI mouse at 50 mg/kg, po qd for 4 days; type: organism-based; details: in vivo, 96 h; summary of the method: as §2
Plasmodium berghei [11] = assay: Antimalarial activity against GFP-transfected Plasmodium berghei ANKA infected in NMRI mouse assessed as reduction of parasitemia in blood at 50 mg/kg, po qd for 4 days by flow cytometry analysis; type: functional; set-up: scale not given: the % may be the effect or the level left
Summary of the method: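 In P. berghei-infected mice, compound was dissolved or suspended in a standard non-solubilizing HPMC suspension vehicle and given orally once daily for 4 days (4 × 50 mg/kg). Parasitemia reduction was expressed as % relative to untreated control mice. Mean survival time in days was also recorded.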

Sequence of Voltage-gated inwardly rectifying potassium channel KCNH2 (Q12809 whole entry): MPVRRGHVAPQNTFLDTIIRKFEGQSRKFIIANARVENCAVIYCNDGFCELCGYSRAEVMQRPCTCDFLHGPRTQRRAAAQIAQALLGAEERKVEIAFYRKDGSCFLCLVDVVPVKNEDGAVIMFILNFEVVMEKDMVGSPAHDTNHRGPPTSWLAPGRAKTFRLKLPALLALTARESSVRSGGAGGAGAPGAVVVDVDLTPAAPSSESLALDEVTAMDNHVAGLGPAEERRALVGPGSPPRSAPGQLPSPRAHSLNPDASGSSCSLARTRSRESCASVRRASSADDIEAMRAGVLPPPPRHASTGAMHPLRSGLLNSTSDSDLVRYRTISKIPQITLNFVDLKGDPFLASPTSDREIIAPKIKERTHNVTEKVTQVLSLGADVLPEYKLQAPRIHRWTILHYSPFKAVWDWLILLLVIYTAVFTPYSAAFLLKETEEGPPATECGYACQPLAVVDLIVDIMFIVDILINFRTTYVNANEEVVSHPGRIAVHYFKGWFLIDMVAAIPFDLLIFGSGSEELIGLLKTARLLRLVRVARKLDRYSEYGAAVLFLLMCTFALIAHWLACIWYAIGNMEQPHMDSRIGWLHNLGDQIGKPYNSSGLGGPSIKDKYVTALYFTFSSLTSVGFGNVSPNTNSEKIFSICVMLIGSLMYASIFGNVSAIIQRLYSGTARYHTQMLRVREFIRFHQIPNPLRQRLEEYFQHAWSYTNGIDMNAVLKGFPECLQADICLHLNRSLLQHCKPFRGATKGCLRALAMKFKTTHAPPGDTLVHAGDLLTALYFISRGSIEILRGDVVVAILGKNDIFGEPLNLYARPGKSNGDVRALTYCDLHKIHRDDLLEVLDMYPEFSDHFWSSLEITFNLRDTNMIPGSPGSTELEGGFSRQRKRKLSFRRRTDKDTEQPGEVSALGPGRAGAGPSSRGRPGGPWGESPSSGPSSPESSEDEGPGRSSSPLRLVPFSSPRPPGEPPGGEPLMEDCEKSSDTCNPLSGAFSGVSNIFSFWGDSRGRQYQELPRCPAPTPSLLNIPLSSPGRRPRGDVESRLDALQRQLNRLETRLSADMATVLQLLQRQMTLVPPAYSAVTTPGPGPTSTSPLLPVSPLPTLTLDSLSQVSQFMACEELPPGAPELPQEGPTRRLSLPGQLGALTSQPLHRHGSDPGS

Structure (SMILES)	IC50 (Plasmodium falciparum [1]) [nM]	IC50 (Plasmodium falciparum [2]) [nM]	solubility [3] [µg/mL]	solubility [4] [µg/mL]	remaining at 0.5 h, 0.1 µM [5] [%]	further results
Nc1nc(N2CCC(O)CC2)c2sc(-c3ccc(C(F)(F)F)cc3)cc2n1	> 2540					
CNc1nc(NCCCN)c2sc(-c3ccc(C(F)(F)F)cc3)cc2n1	> 2610	> 2610				
CNc1nc(NCCCO)c2sc(-c3ccc(C(F)(F)F)cc3)cc2n1	111	233				
CNc1nc(OCCCN(C)C)c2sc(-c3ccc(C(F)(F)F)cc3)cc2n1	1830	> 2440	174 (≈ 424 µM)	174 (≈ 424 µM)		
CNc1nc(NCCN2CCNCC2)c2sc(-c3ccc(C(F)(F)F)cc3)cc2n1	34	37	115 (≈ 263 µM)	203 (≈ 465 µM)	100	
CNc1nc(NCCCN2CCOCC2)c2sc(-c3ccc(C(F)(F)F)cc3)cc2n1	43		96 (≈ 213 µM)	196 (≈ 434 µM)		microsomal CLint at 0.1 µM [6]: 72.4 µL/min/mg; half-life at 0.1 µM [7]: 0.398 h
CNc1nc(NCCN2CCOCC2)c2sc(-c3ccc(C(F)(F)F)cc3)cc2n1	80	121	42 (≈ 96 µM)	213 (≈ 487 µM)	51	
CNc1nc(N)c2sc(-c3ccc(C(F)(F)F)cc3)cc2n1	1160		3.1 (≈ 9.56 µM)	> 100		chromatographic logD [8]: 3.4
CNc1nc(NCC(F)(F)F)c2sc(-c3ccc(C(F)(F)F)cc3)cc2n1	47	138	< 5	28 (≈ 68.9 µM)	75	IC50 [9]: > 33000 nM
CNc1nc(NC(C)(C)C)c2sc(-c3ccc(C(F)(F)F)cc3)cc2n1	116		< 1.6	1.6 (≈ 4.21 µM)		microsomal CLint at 0.1 µM [6]: 14 µL/min/mg; chromatographic logD [8]: > 5.3; half-life at 0.1 µM [7]: 2.07 h
CNc1nc(NC2CC2)c2sc(-c3ccc(C(F)(F)F)cc3)cc2n1	137	447	< 5	120 (≈ 329 µM)		microsomal CLint at 0.1 µM [6]: 25.2 µL/min/mg; half-life at 0.1 µM [7]: 1.15 h
CNc1nc(N2CCNCC2)c2sc(-c3ccc(C(F)(F)F)cc3)cc2n1	95					
CNc1nc(NC2CCOCC2)c2sc(-c3ccc(C(F)(F)F)cc3)cc2n1	47	140	< 5	< 5	100	
CNc1nc(Nc2cccc(C(N)=O)c2)c2sc(-c3ccc(C(F)(F)F)cc3)cc2n1	52	113	8 (≈ 18 µM)	85 (≈ 192 µM)	83	
CNc1nc(-c2ccc(C(F)(F)F)cc2)c2sc(-c3ccc(C(F)(F)F)cc3)cc2n1	> 2210					
CN(C)CCCNc1nc(N)nc2cc(-c3ccc(C(F)(F)F)cc3)sc12	57		148 (≈ 374 µM)	210 (≈ 531 µM)	94	microsomal CLint at 0.1 µM [6]: 16.9 µL/min/mg; half-life at 0.1 µM [7]: 1.73 h
CN(C)CCCNc1nc(N(C)C)nc2cc(-c3ccc(C(F)(F)F)cc3)sc12	100		168 (≈ 397 µM)	212 (≈ 501 µM)	66	
CN(C)CCCNc1ncnc2cc(-c3ccc(C(F)(F)F)cc3)sc12	500		205 (≈ 539 µM)	209 (≈ 549 µM)	91	

Structure (SMILES)	IC50 (Plasmodium falciparum [1]) [nM]	IC50 (Plasmodium falciparum [2]) [nM]	solubility [3] [µg/mL]	solubility [4] [µg/mL]	remaining at 0.5 h, 0.1 µM [5] [%]	further results
CN(C)CCCNc1nc(Cl)nc2cc(-c3ccc(C(F)(F)F)cc3)sc12	1080					
COc1nc(NCCCN(C)C)c2sc(-c3ccc(C(F)(F)F)cc3)cc2n1	1390	1400	< 5	214 (≈ 521 µM)		microsomal CLint at 0.1 µM [6]: < 17 µL/min/mg; half-life at 0.1 µM [7]: > 1.67 h
CN(C)CCCNc1nc(NCc2ccccc2)nc2cc(-c3ccc(C(F)(F)F)cc3)sc12	42		< 5	208 (≈ 428 µM)	100	
CN(C)CCCNc1nc(N2CCNCC2)nc2cc(-c3ccc(C(F)(F)F)cc3)sc12	164		178 (≈ 383 µM)	198 (≈ 426 µM)		microsomal CLint at 0.1 µM [6]: < 17 µL/min/mg; half-life at 0.1 µM [7]: > 1.67 h
CN(C)CCCNc1nc(N2CCOCC2)nc2cc(-c3ccc(C(F)(F)F)cc3)sc12	> 2150		< 5	211 (≈ 453 µM)	92	
CS(=O)(=O)c1ccc(-c2nc(N3CCNCC3)nc3cc(-c4ccc(C(F)(F)F)cc4)sc23)cc1	1460		< 5	174 (≈ 336 µM)		
Nc1nc(NC2CCNCC2)c2sc(-c3ccc(C(F)(F)F)cc3)cc2n1	25	24	168 (≈ 427 µM)	168 (≈ 427 µM)	100	microsomal CLint at 0.1 µM [6]: < 11.6 µL/min/mg; chromatographic logD [8]: 2.4; MSD (Plasmodium berghei [10]): 7 days; Activity (Mus musculus): Non-toxic; half-life at 0.1 µM [7]: > 2.5 h; Activity (Plasmodium berghei [11]): 78%
Nc1nc(NC2CCCNC2)c2sc(-c3ccc(C(F)(F)F)cc3)cc2n1 (stereo not drawn)	36		125 (≈ 318 µM)	125 (≈ 318 µM)	69	
CN1CCC(Nc2nc(N)nc3cc(-c4ccc(C(F)(F)F)cc4)sc23)CC1	50		147 (≈ 361 µM)	147 (≈ 361 µM)	95	
Nc1nc(NC2CCCCC2)c2sc(-c3ccc(C(F)(F)F)cc3)cc2n1	168					
Nc1nc(NC2CCNC2)c2sc(-c3ccc(C(F)(F)F)cc3)cc2n1 (stereo not drawn)	100	116	155 (≈ 409 µM)	155 (≈ 409 µM)		microsomal CLint at 0.1 µM [6]: < 11.6 µL/min/mg; half-life at 0.1 µM [7]: > 2.5 h; IC50 [9]: 2400 nM
Nc1nc(NC2CNC2)c2sc(-c3ccc(C(F)(F)F)cc3)cc2n1	936					
Nc1nc(NC2CCOCC2)c2sc(-c3ccc(C(F)(F)F)cc3)cc2n1	451		< 5	< 5	98	IC50 [9]: 700 nM
Nc1nc(NC2CCS(=O)(=O)CC2)c2sc(-c3ccc(C(F)(F)F)cc3)cc2n1	678					
N#CC1CCN(c2nc(N)nc3cc(-c4ccc(C(F)(F)F)cc4)sc23)CC1	> 2480					
Nc1nc(N2CCC(F)(F)CC2)c2sc(-c3ccc(C(F)(F)F)cc3)cc2n1	> 2380					
C[C@H]1[C@H](OC(=O)CCC(=O)O)O[C@@H]2O[C@@]3(C)CC[C@H]4[C@H](C)CC[C@@H]1[C@@]24OO3 [ARTESUNATE]	4	3				
